Measured values from ChEMBL document CHEMBL4732230, “Design, synthesis, and biological evaluation of 4-benzoylamino-1H-pyrazole-3-carboxamide derivatives as potent CDK2 inhibitors” (Eur J Med Chem, 2021).

Columns and labels:
[1] = target: Cyclin-dependent kinase 1/cyclin B1 (Homo sapiens, UniProt P06493); type: protein-complex assay
CDK2/Cyclin A2 = CDK2/Cyclin A2 (Homo sapiens, UniProt P24941); experiment: Inhibition of CDK2/cyclin A2 (unknown origin) using FAM-labeled peptide and ATP as substrate preincubated for 10 mins followed by substrate addition by mobility shift assay; type: protein-complex assay
A2058 = experiment: Antiproliferative activity against human A2058 cells assessed as reduction in cell viability measured after 96 hrs by Celltiter-Glo luminescent assay; type: functional, cell-based; conditions: A2058, 96 h
How it was run: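 Cells in DMEM (A2058, MRC5) or RPMI 1640 (MV4-11), each with 10% fetal bovine serum and 1% penicillin/streptomycin. Cells were plated in 96-well plates and exposed to serially concentrated compound for 96 h, with DMSO as control. Viability was read by CellTiter-Glo luminescence and IC50 derived.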

Cyclin-dependent kinase 1/cyclin B1, sequence (P06493 whole entry): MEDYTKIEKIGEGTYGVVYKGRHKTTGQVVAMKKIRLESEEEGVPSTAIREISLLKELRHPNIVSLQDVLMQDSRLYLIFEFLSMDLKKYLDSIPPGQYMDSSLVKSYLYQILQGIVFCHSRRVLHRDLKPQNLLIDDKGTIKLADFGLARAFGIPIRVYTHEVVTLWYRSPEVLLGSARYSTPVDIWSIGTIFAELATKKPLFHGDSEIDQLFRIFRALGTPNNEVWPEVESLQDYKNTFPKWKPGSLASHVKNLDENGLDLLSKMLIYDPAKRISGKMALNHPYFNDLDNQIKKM
Cyclin-dependent kinase 1/cyclin B1, sequence (P14635 whole entry, further chain): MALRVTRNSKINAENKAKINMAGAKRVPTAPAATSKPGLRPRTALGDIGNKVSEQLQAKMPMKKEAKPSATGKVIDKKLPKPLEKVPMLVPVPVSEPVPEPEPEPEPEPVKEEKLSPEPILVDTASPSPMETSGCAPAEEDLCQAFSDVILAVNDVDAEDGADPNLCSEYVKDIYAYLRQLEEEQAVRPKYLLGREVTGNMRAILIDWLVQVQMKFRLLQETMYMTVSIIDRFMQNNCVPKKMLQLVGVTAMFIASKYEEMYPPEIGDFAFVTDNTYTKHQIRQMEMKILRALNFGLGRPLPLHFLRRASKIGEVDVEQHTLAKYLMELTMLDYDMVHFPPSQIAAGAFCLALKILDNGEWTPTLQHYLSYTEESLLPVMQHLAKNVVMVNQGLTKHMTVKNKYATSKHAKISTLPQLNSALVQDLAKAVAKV

IC50 [1] [nM]	IC50 (CDK2/Cyclin A2) [nM]	SMILES	IC50 (A2058) [nM]
3690	485	Cc1ccc(C(=O)NCCCN2CCOCC2)cc1-c1ccc(F)c(C(=O)Nc2c[nH]nc2C(=O)Nc2ccc(F)cc2)c1F	6510
723	73	O=C(NCCCN1CCOCC1)c1cccc(-c2ccc(F)c(C(=O)Nc3c[nH]nc3C(=O)Nc3ccc(F)cc3)c2F)c1	650

The next lines start with the compound.

SMILES	IC50 [1] [nM]	IC50 (CDK2/Cyclin A2) [nM]	IC50 (A2058) [nM]
COc1ccc(-c2ccc(F)c(C(=O)Nc3c[nH]nc3C(=O)Nc3ccc(F)cc3)c2F)cn1	712	144	
O=C(Nc1ccc(F)cc1)c1n[nH]cc1NC(=O)c1c(F)ccc(-c2cccc(CO)c2)c1F	537	76	
O=C(Nc1ccc(F)cc1)c1n[nH]cc1NC(=O)c1c(F)cccc1F	14		1010
